Source: ChEMBL document CHEMBL4364334, “Synthesis, biological evaluation and molecular modeling of novel selective COX-2 inhibitors: sulfide, sulfoxide, and sulfone derivatives of 1,5-diarylpyrrol-3-substituted scaffold” (Bioorg Med Chem, 2019)

Assays:
[1] = molecular target: T1, Prostaglandin G/H synthase 1 (Mus musculus, UniProt P22437); experiment: Inhibition of COX-1 in mouse J774 cells assessed as inhibition of PEG2 production using arachidonic acid as substrate pretreated for 15 mins followed by substrate addition measured after 30 mins by radioimmuno assay; format: cell-based
T1 sequence (P22437 whole entry): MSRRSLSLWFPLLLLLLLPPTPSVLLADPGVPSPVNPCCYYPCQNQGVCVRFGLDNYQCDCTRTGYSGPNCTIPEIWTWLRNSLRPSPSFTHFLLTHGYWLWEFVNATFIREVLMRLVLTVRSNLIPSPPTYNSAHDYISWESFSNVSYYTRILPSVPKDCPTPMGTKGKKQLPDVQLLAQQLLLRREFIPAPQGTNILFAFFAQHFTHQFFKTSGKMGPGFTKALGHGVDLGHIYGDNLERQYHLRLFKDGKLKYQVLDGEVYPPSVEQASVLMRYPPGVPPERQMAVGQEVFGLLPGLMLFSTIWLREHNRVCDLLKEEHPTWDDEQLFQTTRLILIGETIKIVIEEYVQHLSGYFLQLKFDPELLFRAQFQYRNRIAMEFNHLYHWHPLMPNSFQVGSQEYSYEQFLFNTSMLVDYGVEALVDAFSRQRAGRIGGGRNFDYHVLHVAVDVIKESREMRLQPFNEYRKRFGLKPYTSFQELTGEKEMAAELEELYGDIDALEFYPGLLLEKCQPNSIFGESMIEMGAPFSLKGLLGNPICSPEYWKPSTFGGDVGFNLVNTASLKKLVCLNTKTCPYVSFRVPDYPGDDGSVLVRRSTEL
Outline: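 Murine J774 macrophages were adhered 2 h at 37 °C in 5% CO2 and given fresh medium. They were pretreated 15 min with compound (10 µM; 0.1–1 µM when inhibition exceeded 50%), then incubated 30 min at 37 °C with 15 µM arachidonic acid. Supernatant PGE2 was measured by RIA. Values are means of 3 experiments of % inhibition versus control, with IC50 from a sigmoidal variable-slope fit.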

Mus musculus [2] = species on record: Mus musculus; experiment: Selectivity index, ratio of IC50 for inhibition of COX-1 in mouse J774 cells to IC50 for inhibition of COX-2 in LPS-induced mouse J774 cells; format: cell-based
[3] = molecular target: T2, Prostaglandin G/H synthase 2 (Mus musculus, UniProt Q05769); experiment: Inhibition of COX-2 in LPS-induced mouse J774 cells assessed as inhibition of PEG2 production after 24 hrs by radioimmuno assay; format: cell-based
T2 sequence (Q05769 whole entry): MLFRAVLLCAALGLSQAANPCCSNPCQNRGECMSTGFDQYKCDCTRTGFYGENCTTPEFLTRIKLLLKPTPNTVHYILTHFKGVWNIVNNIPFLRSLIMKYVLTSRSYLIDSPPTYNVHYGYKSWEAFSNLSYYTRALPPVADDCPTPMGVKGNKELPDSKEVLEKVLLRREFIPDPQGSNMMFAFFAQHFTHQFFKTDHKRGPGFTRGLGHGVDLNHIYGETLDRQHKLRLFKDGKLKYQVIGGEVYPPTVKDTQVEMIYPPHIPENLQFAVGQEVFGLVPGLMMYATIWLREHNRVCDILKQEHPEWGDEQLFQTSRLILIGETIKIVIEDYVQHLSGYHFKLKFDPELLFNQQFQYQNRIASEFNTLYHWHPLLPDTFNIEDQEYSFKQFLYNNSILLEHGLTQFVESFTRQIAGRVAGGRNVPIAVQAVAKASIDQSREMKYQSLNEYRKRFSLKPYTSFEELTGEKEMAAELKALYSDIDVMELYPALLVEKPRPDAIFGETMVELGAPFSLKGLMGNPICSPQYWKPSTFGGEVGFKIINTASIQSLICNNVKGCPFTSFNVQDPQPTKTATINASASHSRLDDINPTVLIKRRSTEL

Mus musculus [4] = experiment: Antinociceptive activity in Swiss albino mouse model of acetic-acid-induced writhing assessed as inhibition of writhing numbers at 20 mg/kg, po measured starting 5 mins post acetic acid challenge for 10 mins (reference value: 30.5 +/- 3.7)
Mus musculus [5] = experiment: Antinociceptive activity in Swiss albino mouse model of acetic-acid-induced writhing assessed as inhibition of writhing numbers at 40 mg/kg, po measured starting 5 mins post acetic acid challenge for 10 mins (reference value: 30.5 +/- 3.7)
Rattus norvegicus [6] = experiment: Antiinflammatory activity in rat assessed as inhibition of carrageenan-induced paw edema by measuring paw volume at 20 mg/kg, po administered as single dose preincubated with carrageenan for 4 hrs and followed by compound treatment and measured after 1 hr by plethysmometer relative to untreated control; format: functional
Mus musculus [7] = experiment: Antinociceptive activity in Swiss albino mouse model of acetic-acid-induced writhing assessed as inhibition of writhing numbers at 10 mg/kg, po measured starting 5 mins post acetic acid challenge for 10 mins (reference value: 30.5 +/- 3.7)
Rattus norvegicus [8] = experiment: (§1) Anti-inflammatory activity in rat assessed as effect on carrageenan-induced hyperalgesia by measuring paw pressure tolerance at 20 mg/kg, po administered as single dose preincubated with carrageenan for 4 hrs and followed by compound treatment and measured after 60 mins by paw-pressure test (reference value: 37.2 +/- 3.5 g); format: functional
Rattus norvegicus [9] = experiment: Antiinflammatory activity in rat assessed as effect on carrageenan-induced paw edema by measuring paw volume at 20 mg/kg, po administered as single dose preincubated with carrageenan for 4 hrs and followed by compound treatment and measured after 30 mins by plethysmometer (reference value: 2.78 +/- 0.09 ml); format: functional
Rattus norvegicus [10] = experiment: as §1, with “30” for “60”, “33.9” for “37.2”, “3.7” for “3.5”; format: functional
Rattus norvegicus [11] = experiment: as §1, with “90” for “60”, “36.7” for “37.2”, “4” for “3.5”; format: functional

| IC50 [1] | IC50 [3] | SMILES | Ratio IC50 (Mus musculus [2]) | Activity (Mus musculus [4]) | Activity (Mus musculus [5]) | inhibition in vivo at 20 mg/kg (Rattus norvegicus [6]) | Activity (Mus musculus [7]) | Activity (Rattus norvegicus [8]) | Activity (Rattus norvegicus [9]) | Activity (Rattus norvegicus [10]) | Activity (Rattus norvegicus [11]) |
| --- | --- | --- | --- | --- | --- | --- | --- | --- | --- | --- | --- |
| > 10000 nM | 285 nM | CCCSCCc1cc(-c2ccc(S(C)(=O)=O)cc2)n(-c2cccc(F)c2)c1C | > 24 | 23.4 | 23.7 | 100% | 30.3 | 38.8 g | 1.74 mL | 41.5 g | 37.2 g |
| > 10000 nM | 60 nM | CCC[S+]([O-])CCc1cc(-c2ccc(S(C)(=O)=O)cc2)n(-c2ccccc2)c1C (centres undefined) | > 167 | – | – | – | – | – | – | – | – |
| > 10000 nM | 11 nM | CCCSCCc1cc(-c2ccc(S(C)(=O)=O)cc2)n(-c2ccc(F)cc2)c1C | > 909 | 17.4 | 15.9 | 100% | 28.7 | 50.4 g | 1.75 mL | 57.3 g | 41.9 g |
| > 10000 nM | 44 nM | CCCS(=O)(=O)CCc1cc(-c2ccc(S(C)(=O)=O)cc2)n(-c2ccc(F)cc2)c1C | > 227 | – | – | – | – | – | – | – | – |

The remaining lines, values behind:

| SMILES | IC50 [1] | IC50 [3] | Ratio IC50 (Mus musculus [2]) | Activity (Mus musculus [4]) | Activity (Mus musculus [5]) | inhibition in vivo at 20 mg/kg (Rattus norvegicus [6]) | Activity (Mus musculus [7]) | Activity (Rattus norvegicus [8]) | Activity (Rattus norvegicus [9]) | Activity (Rattus norvegicus [10]) | Activity (Rattus norvegicus [11]) |
| --- | --- | --- | --- | --- | --- | --- | --- | --- | --- | --- | --- |
| CCCS(=O)(=O)CCc1cc(-c2ccc(S(C)(=O)=O)cc2)n(-c2ccccc2)c1C | > 10000 nM | 34 nM | > 294 | – | – | – | – | – | – | – | – |
| CCCSCCc1cc(-c2ccc(S(C)(=O)=O)cc2)n(-c2ccccc2)c1C | > 10000 nM | 14 nM | > 714 | 25.9 | 26.4 | 100% | 32.6 | 40.3 g | 1.69 mL | 46 g | 40.2 g |
| CCC[S+]([O-])CCc1cc(-c2ccc(S(C)(=O)=O)cc2)n(-c2ccc(F)cc2)c1C (centres undefined) | > 10000 nM | 40 nM | > 250 | 23.4 | 20.3 | 100% | 28.8 | 42.5 g | 1.55 mL | 53.5 g | 38.2 g |
| Cc1c(CCOCCO)cc(-c2ccc(S(C)(=O)=O)cc2)n1-c1ccc(F)cc1 | > 10000 nM | – | – | – | – | – | – | – | – | – | – |
